In ChEMBL document CHEMBL1146820, “Parallel solid-phase synthesis of disubstituted (5-biphenyltetrazolyl) hydantoins and thiohydantoins targeting the growth hormone secretagogue receptor” (Bioorg Med Chem Lett, 2004):

These compounds were tested against Growth hormone secretagogue receptor type 1 (Homo sapiens, UniProt Q92847) (assay: Inhibition of ghrelin binding to Growth hormone secretagogue receptor expressed in BHK cells).
Growth hormone secretagogue receptor type 1, sequence (Q92847 whole entry): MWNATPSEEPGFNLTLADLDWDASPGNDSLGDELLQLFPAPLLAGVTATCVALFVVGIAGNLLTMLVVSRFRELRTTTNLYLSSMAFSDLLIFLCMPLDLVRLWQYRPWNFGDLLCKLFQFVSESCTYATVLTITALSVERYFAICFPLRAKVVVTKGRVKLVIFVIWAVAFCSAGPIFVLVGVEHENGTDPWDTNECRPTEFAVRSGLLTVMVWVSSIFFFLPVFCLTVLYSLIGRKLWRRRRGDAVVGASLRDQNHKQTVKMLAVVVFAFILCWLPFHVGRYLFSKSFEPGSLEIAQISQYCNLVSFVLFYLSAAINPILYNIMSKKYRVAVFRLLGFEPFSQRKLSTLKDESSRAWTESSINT
Type: cell-based
How it was run: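 Competition binding against ¹²⁵I-ghrelin at the human GHS receptor expressed in BHK cells. Values are displacement of the radiolabelled ghrelin tracer by the test compounds.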
For `CN(C)c1ccc(N2C(=O)[C@H](CCc3ccccc3)N(Cc3ccc(-c4ccccc4-c4nn[nH]n4)cc3)C2=S)cc1`, the IC50 was greater than 100 µM. `O=C1[C@H](CCc2ccccc2)N(Cc2ccc(-c3ccccc3-c3nn[nH]n3)s2)C(=O)N1CCCN1CCCCC1` showed an IC50 of 15 µM. For `O=C1[C@H](CCc2ccccc2)N(Cc2ccc(-c3ccccc3-c3nn[nH]n3)cc2)C(=O)N1CCCN1CCCC1`, the IC50 was 1.1 µM. `O=C1[C@H](CCc2ccccc2)N(Cc2ccc(-c3ccccc3-c3nn[nH]n3)cc2)C(=S)N1CCCN1CCOCC1` showed an IC50 of 45 µM. With `CN(C)CCCN1C(=O)[C@H](CCc2ccccc2)N(Cc2ccc(-c3ccccc3-c3nn[nH]n3)cc2)C1=S` the IC50 was 8.2 µM. Work on `NCCCN1C(=O)[C@H](CCc2ccccc2)N(Cc2ccc(-c3ccccc3-c3nn[nH]n3)cc2)C1=O` yielded an IC50 greater than 100 µM. Work on `O=C1[C@H](CCc2ccccc2)N(Cc2ccc(-c3ccccc3-c3nn[nH]n3)cc2)C(=O)N1CCCN1CCCCC1` yielded an IC50 of 0.6 µM. `O=C1[C@H](CCc2ccccc2)N(Cc2cc(-c3ccccc3-c3nn[nH]n3)cs2)C(=O)N1CCCN1CCCCC1` was tested, and the IC50 was 1.3 µM. For `O=C1[C@H](Cc2c[nH]c3ccccc23)N(Cc2ccc(-c3ccccc3-c3nn[nH]n3)cc2)C(=O)N1C1CCNCC1`, the IC50 was 50 µM. Work on `O=C1[C@H](CCc2ccccc2)N(Cc2ccc(-c3ccccc3-c3nn[nH]n3)cc2F)C(=O)N1CCCN1CCCCC1` yielded an IC50 of 1.6 µM. `CN(C)CCCN1C(=O)[C@H](CCc2ccccc2)N(Cc2ccc(-c3ccccc3-c3nn[nH]n3)cc2)C1=O` showed an IC50 of 4 µM. With `CN(C)C(=O)CCN1C(=O)[C@H](CCc2ccccc2)N(Cc2ccc(-c3ccccc3-c3nn[nH]n3)cc2)C1=O` the IC50 was greater than 100 µM. Compound `CN(C)CCCN1C(=O)[C@H](Cc2ccccc2)N(Cc2ccc(-c3ccccc3-c3nn[nH]n3)cc2)C1=S` has an IC50 of 35 µM. In the case of `CN(C)CCCN1C(=O)[C@H](c2ccccc2)N(Cc2ccc(-c3ccccc3-c3nn[nH]n3)cc2)C1=S`, the IC50 is reported as 35 µM.
